Reference: ChEMBL document CHEMBL3046529, “Chiral gamma-aryl-1H-1,2,4-triazole derivatives as highly potential antifungal agents: Design, synthesis, structure, and in vitro fungicidal activities” (J Agric Food Chem, 2008)

How the values were obtained:
Colletotrichum gossypii [1] = experiment: In vitro fungicidal activity against Colletotrichum gossypii assessed as mycelial growth inhibition at 26 degC after 48 hr by agar diffusion assay; type: functional, organism-based
Dothiorella gregaria [2] = experiment: In vitro fungicidal activity against Dothiorella gregaria assessed as mycelial growth inhibition at 26 degC after 48 hr by agar diffusion assay; type: functional, organism-based
Fusarium graminearum [3] = experiment: In vitro fungicidal activity against Fusarium graminearum assessed as mycelial growth inhibition at 26 degC after 48 hr by agar diffusion assay; type: functional, organism-based
Botrytis cinerea [4] = experiment: In vitro fungicidal activity against Botryotinia fuckeliana assessed as mycelial growth inhibition at 26 degC after 48 hr by agar diffusion assay; type: functional, organism-based
Rhizoctonia solani [5] = experiment: In vitro fungicidal activity against Rhizoctonia solani assessed as mycelial growth inhibition at 26 degC after 48 hr by agar diffusion assay; type: functional, organism-based
Fusarium oxysporum [6] = experiment: In vitro fungicidal activity against Fusarium oxysporum assessed as mycelial growth inhibition at 26 degC after 48 hr by agar diffusion assay; type: functional, organism-based
Colletotrichum gossypii [7] = experiment: In vitro fungicidal activity against Colletotrichum gossypii assessed as mycelial growth inhibition at 50 mg/l at 26 degC after 48 hr by agar diffusion assay; type: functional; conditions: read-out: GI
Dothiorella gregaria [8] = experiment: In vitro fungicidal activity against Dothiorella gregaria assessed as mycelial growth inhibition at 50 mg/l at 26 degC after 48 hr by agar diffusion assay; type: functional; conditions: read-out: GI
Fusarium graminearum [9] = experiment: In vitro fungicidal activity against Fusarium graminearum assessed as mycelial growth inhibition at 50 mg/l at 26 degC after 48 hr by agar diffusion assay; type: functional; conditions: read-out: GI
Botrytis cinerea [10] = experiment: In vitro fungicidal activity against Botryotinia fuckeliana assessed as mycelial growth inhibition at 50 mg/l at 26 degC after 48 hr by agar diffusion assay; type: functional; conditions: read-out: GI
Rhizoctonia solani [11] = experiment: In vitro fungicidal activity against Rhizoctonia solani assessed as mycelial growth inhibition at 50 mg/l at 26 degC after 48 hr by agar diffusion assay; type: functional; conditions: read-out: GI
Fusarium oxysporum [12] = experiment: In vitro fungicidal activity against Fusarium oxysporum assessed as mycelial growth inhibition at 50 mg/l at 26 degC after 48 hr by agar diffusion assay; type: functional; conditions: read-out: GI
Colletotrichum gossypii [13] = experiment: In vitro fungicidal activity against Colletotrichum gossypii assessed as mycelial growth inhibition at 100 mg/l at 26 degC after 48 hr by agar diffusion assay; type: functional; conditions: read-out: GI
Method in brief: (§1)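 Compound is dissolved in DMF and added aseptically to autoclaved agar that has cooled to about 45-50 °C, giving 100 mg/L in the medium. Solvent never exceeds […]. Plain medium is the blank. A 5 mm mycelial plug, cut from the margin of an actively growing colony, goes in the plate centre. Three replicate plates are sealed and kept at 26 °C in darkness. Colony diameter is read at 48 h. Inhibition % = (control − treated diameter)/control diameter.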

Dothiorella gregaria [14] = experiment: In vitro fungicidal activity against Dothiorella gregaria assessed as mycelial growth inhibition at 100 mg/l at 26 degC after 48 hr by agar diffusion assay; type: functional; conditions: read-out: GI; method in brief: as §1
Fusarium graminearum [15] = experiment: In vitro fungicidal activity against Fusarium graminearum assessed as mycelial growth inhibition at 100 mg/l at 26 degC after 48 hr by agar diffusion assay; type: functional; conditions: read-out: GI; method in brief: as §1
Botrytis cinerea [16] = experiment: In vitro fungicidal activity against Botryotinia fuckeliana assessed as mycelial growth inhibition at 100 mg/l at 26 degC after 48 hr by agar diffusion assay; type: functional; conditions: read-out: GI; method in brief: as §1
Rhizoctonia solani [17] = experiment: In vitro fungicidal activity against Rhizoctonia solani assessed as mycelial growth inhibition at 100 mg/l at 26 degC after 48 hr by agar diffusion assay; type: functional; conditions: read-out: GI; method in brief: as §1
Fusarium oxysporum [18] = experiment: In vitro fungicidal activity against Fusarium oxysporum assessed as mycelial growth inhibition at 100 mg/l at 26 degC after 48 hr by agar diffusion assay; type: functional; conditions: read-out: GI; method in brief: as §1

| SMILES | EC50 (Colletotrichum gossypii [1]) | EC50 (Dothiorella gregaria [2]) | EC50 (Fusarium graminearum [3]) | EC50 (Botrytis cinerea [4]) | EC50 (Rhizoctonia solani [5]) | EC50 (Fusarium oxysporum [6]) | inhibition of growth at 50 µg/mL (Colletotrichum gossypii [7]) | inhibition of growth at 50 µg/mL (Dothiorella gregaria [8]) | inhibition of growth at 50 µg/mL (Fusarium graminearum [9]) | inhibition of growth at 50 µg/mL (Botrytis cinerea [10]) | inhibition of growth at 50 µg/mL (Rhizoctonia solani [11]) | inhibition of growth at 50 µg/mL (Fusarium oxysporum [12]) | inhibition of growth at 100 µg/mL (Colletotrichum gossypii [13]) | inhibition of growth at 100 µg/mL (Dothiorella gregaria [14]) | inhibition of growth at 100 µg/mL (Fusarium graminearum [15]) | inhibition of growth at 100 µg/mL (Botrytis cinerea [16]) | inhibition of growth at 100 µg/mL (Rhizoctonia solani [17]) | inhibition of growth at 100 µg/mL (Fusarium oxysporum [18]) |
| --- | --- | --- | --- | --- | --- | --- | --- | --- | --- | --- | --- | --- | --- | --- | --- | --- | --- | --- |
| CCCC[C@H](CCn1cncn1)c1ccc(F)cc1 | 61 µM | 15 µM | 66 µM | 61 µM | 36 µM | 112 µM | 100% | 100% | 89% | 100% | 99% | 99% | 100% | 100% | 95% | 100% | 100% | 100% |
| CCC[C@H](CCn1cncn1)c1ccc(F)cc1 | – | – | – | – | – | – | – | – | – | – | – | – | 95% | 100% | 85% | 71% | 90% | 82% |
| CC[C@H](CCn1cncn1)c1ccc(OC)cc1 | – | – | – | – | – | – | – | – | – | – | – | – | 55% | 82% | 66% | 30% | 60% | 65% |
| CC[C@H](CCn1cncn1)c1ccc(Cl)cc1 | – | – | – | – | – | – | – | – | – | – | – | – | 97% | 93% | 76% | 94% | 85% | 91% |
| CC[C@@H](CCn1cncn1)c1ccccc1 | – | – | – | – | – | – | – | – | – | – | – | – | 50% | 60% | 63% | 52% | 75% | 55% |
| CC[C@H](CCn1cncn1)c1ccccc1 | – | – | – | – | – | – | – | – | – | – | – | – | 70% | 81% | 60% | 52% | 80% | 60% |
| CCC[C@H](CCn1cncn1)c1ccccc1 | – | – | – | – | – | – | – | – | – | – | – | – | 92% | 100% | 83% | 98% | 97% | 80% |
| CC[C@@H](CCn1cncn1)c1ccc(Cl)cc1 | – | – | – | – | – | – | – | – | – | – | – | – | 85% | 80% | 73% | 84% | 83% | 80% |
| CC[C@H](CCn1cncn1)c1ccc(F)cc1 | – | – | – | – | – | – | – | – | – | – | – | – | 78% | 82% | 63% | 36% | 82% | 50% |
| CCCC[C@@H](CCn1cncn1)c1ccc(Cl)cc1 | – | – | – | – | – | – | – | – | – | – | – | – | 85% | 97% | 69% | 94% | 84% | 78% |
| CCC[C@@H](CCn1cncn1)c1ccc(F)cc1 | – | – | – | – | – | – | – | – | – | – | – | – | 90% | 83% | 83% | 94% | 86% | 73% |
| CCCC[C@H](CCn1cncn1)c1ccc(Cl)cc1 | – | – | – | – | – | – | – | – | – | – | – | – | 85% | 100% | 73% | 88% | 91% | 82% |
| CCC[C@@H](CCn1cncn1)c1ccccc1 | – | – | – | – | – | – | – | – | – | – | – | – | 75% | 67% | 52% | 44% | 78% | 55% |
| CCCC[C@H](CCn1cncn1)c1ccccc1 | – | – | – | – | – | – | – | – | – | – | – | – | 87% | 100% | 71% | 91% | 90% | 66% |
| CC[C@@H](CCn1cncn1)c1ccc(F)cc1 | – | – | – | – | – | – | – | – | – | – | – | – | 65% | 75% | 56% | 52% | 85% | 60% |
| CC(C)(C)C(=O)C(Oc1ccc(Cl)cc1)n1cncn1 (configuration not stated) [TRIADIMEFON] | 19 µM | 317 µM | 163 µM | 41 µM | 14 µM | 40 µM | 97% | 14% | 59% | 78% | 91% | 91% | 100% | 71% | 76% | 96% | 100% | 97% |
| CCCC[C@@H](CCn1cncn1)c1ccc(F)cc1 | 63 µM | 79 µM | 104 µM | 56 µM | 49 µM | 109 µM | 85% | 71% | 70% | 81% | 88% | 88% | 95% | 97% | 83% | 96% | 100% | 96% |
| CCC[C@@H](CCn1cncn1)c1ccc(OC)cc1 | – | – | – | – | – | – | – | – | – | – | – | – | 90% | 93% | 76% | 92% | 90% | 75% |
| CCCC[C@@H](CCn1cncn1)c1ccccc1 | – | – | – | – | – | – | – | – | – | – | – | – | 82% | 96% | 71% | 91% | 87% | 74% |
| CCC[C@H](CCn1cncn1)c1ccc(OC)cc1 | – | – | – | – | – | – | – | – | – | – | – | – | 80% | 90% | 66% | 60% | 78% | 90% |
| CC[C@@H](CCn1cncn1)c1ccc(OC)cc1 | – | – | – | – | – | – | – | – | – | – | – | – | 50% | 45% | 42% | 30% | 73% | 40% |
